Compound activity: PubChem, several laboratories
Rev-RRE block: disrupts HIV-1 Rev binding to RRE RNA | inhibition, % at 8 µM | 97,000 tested, 0.79% active | AID 704 | Rev peptide-RRE RNA binding, FRET;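 active = inhibition above the screen-wide mean plus 3 SD, cut at about 35% in these data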;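 also: 0% = median DMSO wells and 100% = median Neomycin B control wells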
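Test system: Cy5-tagged RRE RNA duplex with fluorescein-tagged Rev peptide; Probe or stimulus: labelled Rev peptide; Schedule: 5 min preincubation and 15 min binding, 25 °C; Signal: FRET fluorescence readout; Evaluation: % inhibition from 671/540 nm acceptor-to-donor ratio, scaled between controls; Control set: DMSO and neomycin B.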
EphB4 antag: EphB4-ephrin-B2 interaction antagonism; P54760; EphB4 LBD / TNYL-RAW-Alexa532 peptide, fluorescence polarization; inhibition, % at 7 µM; 97,000 tested, 0.15% active; AID 720;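 active = inhibition above the screen-wide mean inhibition plus 3 SD, cut at about 15% in these data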;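 also: 0% = DMSO wells and 100% = excess unlabeled TNYL-RAW peptide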
Plk1 PBD FP: blocks phosphopeptide binding to human Plk1 polo box domain. P53350. Plk1 PBD phosphopeptide binding, fluorescence polarization. inhibition, %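 (tested at about 20 µM)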. 97,000 tested, 0.13% active; in the data active = inhibition above about 34%, passing the limit was not always enough
Target sequence (P53350 whole entry, looked up, the tested form may be a part): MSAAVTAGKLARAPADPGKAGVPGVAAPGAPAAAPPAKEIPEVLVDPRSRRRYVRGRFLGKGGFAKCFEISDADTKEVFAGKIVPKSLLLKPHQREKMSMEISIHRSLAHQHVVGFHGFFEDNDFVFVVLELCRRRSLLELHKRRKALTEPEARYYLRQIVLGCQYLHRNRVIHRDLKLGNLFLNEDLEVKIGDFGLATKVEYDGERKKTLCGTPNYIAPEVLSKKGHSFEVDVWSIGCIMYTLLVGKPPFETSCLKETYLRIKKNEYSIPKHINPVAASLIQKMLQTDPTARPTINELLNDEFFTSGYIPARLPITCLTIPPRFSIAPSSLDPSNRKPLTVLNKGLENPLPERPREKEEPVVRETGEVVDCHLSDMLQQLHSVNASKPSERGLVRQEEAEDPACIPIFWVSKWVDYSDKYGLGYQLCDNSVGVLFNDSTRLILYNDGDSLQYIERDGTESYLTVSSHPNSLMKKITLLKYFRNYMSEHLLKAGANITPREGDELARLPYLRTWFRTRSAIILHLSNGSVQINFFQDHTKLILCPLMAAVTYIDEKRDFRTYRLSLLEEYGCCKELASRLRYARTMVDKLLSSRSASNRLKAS
PostGolgi yeast: growth inhibition of a yeast mutant, post-Golgi transport screen; post-Golgi transport phenotypic cell assay; AID 739; inhibition, % at 10 µM; 98,000 tested, 0.9% active;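 also: yeast cells grown in 1536-well plates; yeast grown about 18 h at 30C before absorbance read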
PostGolgi ctrl: yeast control strain growth, post-Golgi counter-screen. efflux-deficient yeast background strain, growth absorbance A615, 16 h. inhibition, % at 10 µM. 98,000 tested, 5% active
PLK1 kinase inh: PLK1 (human) kinase inhibition | P53350 | recombinant PLK1 kinase, TR-FRET peptide phosphorylation | inhibition, % at 10 µM | 97,000 tested, 0.53% active;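 active = inhibition of 50% or more in the single-concentration screen; inactive = inhibition below 50%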;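 also: 0% = DMSO max control and 100% = H-89 dihydrochloride min control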
* marks the source's active call; other numbers are inactive results; . = no result given; [ ] = dose if it differs, or a comment. An excerpt weighted towards active compounds, which were near 6.4% of everything screened. Rule as the data show it, unless noted: active = inhibition above about 30%; inactive = the rest.

SMILES	Rev-RRE block	EphB4 antag	Plk1 PBD FP	PostGolgi yeast	PostGolgi ctrl	PLK1 kinase inh
C=CCOC(=O)C1=C(C)Nc2ncnn2C1c1cccs1 (centres undefined)	4	1	35	31*	15	6
CC(C)NC(=O)c1onc(CSc2ccccc2F)c1C(=O)O	2	1	-1	-2	39*	-13
CCOC(=O)C(C)Sc1nnc(Cc2cc(=O)[nH]c(=O)[nH]2)n1-c1ccc(Cl)cc1 (centres undefined)	7	3	-17	5	6	-15
CCOC(=O)C1=C(CSc2nc3ccccc3s2)NC(=O)NC1c1cc(C)ccc1C (centres undefined)	7	-2	17	12	37*	-13
CCc1ccc(NS(=O)(=O)c2ccc(OC)c(C)c2)cc1	24	-1	19	-10	36*	-8
O=C(c1ccc(CS(=O)(=O)c2ccc(Br)cc2)o1)N1CCCC1	7	3	-2	9	6	69*
Fc1cccc(-c2cc3nc4c(c(N5CCN(c6cnccn6)CC5)n3n2)CCCC4)c1	13	0	12	.	.	-11
CCOC(=O)C1CCN(CC(O)COc2ccc(C(C)=O)cc2)CC1 (centres undefined)	5	2	1	0	-1	65*
CC(C)(C)C(=O)[C@H]1[C@H](c2ccccc2)[C@@]2(N=C(c3ccccc3)OC2=O)C2c3ccccc3C=NN21 (some centres undefined)	8	1	-20	-10	37*	-12
CN(C)S(=O)(=O)c1ccc(C(=O)OCC(=O)NC(=O)NCc2ccccc2)cc1	8	0	-30	-1	10	-16
CCOC(=O)c1c(N)sc2c1CCC(C)C2 (centres undefined)	-4	3	16	8	12	-19
CC(C)(C)C(=O)Cn1c(=N)n(Cc2ccccc2)c2ccccc21	.	.	.	1	48*	.
CC(=O)C(N=Nc1ccccc1)(Sc1nnc(-c2ccccc2)n1-c1ccccc1)C(C)=O	-2	-5	-10	-8	47*	-7
Cn1c(=O)n(CCc2ccccc2)c(=O)c2c1ncn2Cc1ccccc1	11	3	-5	-5	38*	-5
CC(C)C(C)(C#N)NC(=O)CSc1ncnc2sc(-c3ccccc3)cc12 (centres undefined)	1	4	-3	-12	40*	-5
O=C(Oc1ccc([N+](=O)[O-])cc1)c1cc(-c2ccccc2)nc2ccccc12	10	-5	4	13	42*	-7
CCn1nc(C)c(/C=C2\CCCC3=C2OC(N)=C(C#N)C3c2c(C)nn(CC)c2C)c1C (centres undefined)	47*	-7	-16	-1	0	-6
CCCc1nc2n[nH]c(N)c2c2c1CCC2	.	.	.	-2	-2	.
COc1cc(-c2c(C#N)c(N)nc3c2CCCC3)ccc1O	-4	-4	-6	3	11	0
CCCCn1c(NC(=O)CC)c(C#N)c2nc3ccccc3nc21	12	2	-26	9	8	18
CCCn1c(NC(=O)C2COc3ccccc3O2)nc2ccccc21 (centres undefined)	8	17*	-5	-1	11	-9
COc1ccc(S(=O)(=O)Nc2ccc(S(=O)(=O)Nc3nc(C)cc(C)n3)cc2)cc1OC	4	-2	-9	5	32*	-7
Cc1cc(C)n(-c2nc(Nc3ccccc3C(F)(F)F)nc(-n3nc(C)cc3C)n2)n1	-5	0	4	.	.	-5
COc1cc(OC)cc(C(=O)NCc2nc(-c3ccccc3)no2)c1	7	6	-21	6	-1	-4
C=CCn1c(C)cc(C(=O)CSc2nc3ccccc3o2)c1C	-2	4	13	-14	52*	-4
SMILES	Rev-RRE block	EphB4 antag	Plk1 PBD FP	PostGolgi yeast	PostGolgi ctrl	PLK1 kinase inh
O=C(c1ccc2c(c1)OCCO2)N1CCN(Cc2ccccc2)CC1	0	-3	-2	-2	1	-8
O=C(c1ccccc1Oc1nnnn1-c1ccccc1)N1CCOCC1	5	7	9	-1	-2	-5
CCCCn1nc(-c2ccccc2)c2nc3ccccc3nc21	97*[fluorescence artefact?]	4	10	2	4	-17
CC(=O)Nc1ccc(OC(F)(F)C(F)C(F)(F)F)c(NC(C)=O)c1 (centres undefined)	2	-2	14	-2	4	-11
O=C(CN1CCC(n2nnc3cc(F)ccc32)CC1)NC1CC1	.	.	.	-1	5	.
CCC(C)(C)NC(=O)CN(C(=O)CCC(=O)Nc1ccccn1)c1ccc(F)c(Cl)c1	-1	2	-7	41*	1	11
Cc1sc2nc(C3CC3)nc(SCC(=O)N3CCc4ccccc4C3)c2c1C	0	0	0	14	37*	-4
CC1Cc2ccccc2N1C(=O)CSc1nc(-c2ccco2)cc(C(F)(F)F)n1 (centres undefined)	4	-5	0	18	-1	-9
CCOC(=O)c1c(C)[nH]c(NC(=O)N2CCOCC2)c1C	.	.	.	3	1	.
CN(C)c1ccc(/C=C/c2cc[n+]([O-])cc2)cc1	120*[fluorescence artefact?]	4	-50	-6	2	-13
CC(C)CCNC(=O)c1nnc(Cc2ccc(Cl)cc2)o1	2	-6	13	-6	3	-13
CCSc1nc(C)cc(Oc2ccc(=O)n(C)n2)n1	4	-9	4	-7	-1	-24
Cn1cccc1/C=N/n1c(-c2ccccc2)n[nH]c1=S	-6	-6	21	3	8	-1
CCCC(C)C(=O)Nc1nc(C)c(-c2csc(Nc3ccc(Cl)cc3)n2)s1 (centres undefined)	7	-2	-14	0	34*	-18
COc1ccccc1NS(=O)(=O)c1cc([N+](=O)[O-])ccc1N/N=C/c1c[nH]c2ccccc12	64*[fluorescence artefact?]	1	20	3	31*	-9
Cc1ccc(N(CC(O)CN2CCCC2)S(=O)(=O)c2ccc(C)cc2)cc1 (centres undefined)	-2	2	34	-1	46*	-2
O=C(CCCN1C(=O)CSc2ncccc21)N1CCN(Cc2ccccc2)CC1	.	.	.	0	12	.
CCCCCCn1c(=O)c(-c2ccccc2)c(O)c2ccccc21	-5	3	9	-5	38*	0
COc1ccc(Br)cc1C(=O)Nc1cccc(NC(=O)c2ccco2)c1	5	-2	5	3	49*	-4
CC1CCCC(C)N1C(=O)c1cc(F)c(F)cc1Cl (centres undefined)	-3	-2	-7	-6	37*	-11
CC(C)(C)NC(=O)CN(Cc1cccs1)C(=O)CCC(=O)Nc1nccs1	4	-2	-15	-7	-8	26
CC(C)N(CCc1ccncc1)C(=O)Nc1ccc(Cl)c(Cl)c1	7	-9	-13	91*	90*	6
COc1ccc(Nc2nc(N3CCCCC3)c3ccccc3n2)cc1	7	-2	-10	59*	86*	0
Cc1cc(=O)oc(C)c1C(=O)OCC(=O)c1ccc(Br)cc1	9	0	-15	.	.	-3
COc1ccc(CCNc2cc(-c3ccccc3)nc3ncnn23)cc1	7	-7	-10	9	4	-2
